Results reported in ChEMBL document CHEMBL1131229, “Synthesis, rotamer orientation, and calcium channel modulation activities of alkyl and 2-phenethyl 1,4-dihydro-2,6-dimethyl-3-nitro-4-(3- or 6-substituted-2-pyridyl)-5-pyridinecarboxylates” (J Med Chem, 1998).
pEC50, pIC50: −log10 of the molar value.

What was measured:
Cavia porcellus [1] = species: Cavia porcellus; assay: Percent decrease in tonic contractile response in guinea pig ileal longitudinal smooth muscle.; type: functional; conditions: Muscle tissue
How it was run: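 Guinea pig ileum longitudinal smooth muscle, tonic (slow) contraction evoked by carbachol at 1.6 × 10^-7 M (muscarinic, Ca²⁺-dependent). Test compound applied over a dose range. Concentration giving 50% inhibition (IC50 ± SEM, n = 3-18) read graphically from the dose-response curve.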

Cavia porcellus [2] = species: Cavia porcellus; assay: Calcium channel agonist activity as percent increase in tonic contractile response in guinea pig left atrium; type: functional; conditions: Cardiac atrium
How it was run: (§1)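 Racemic test compounds on isolated guinea pig left atrium, scored as positive inotropic (contractile) response. Dose-response curves constructed. EC50 (± SEM) taken graphically as the molar concentration producing 50% of the maximum contractile increase; number of experiments reported.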

Cavia porcellus [3] = species: Cavia porcellus; assay: Calcium channel agonist activity as percent increase in tonic contractile response in guinea pig left atrium, Weak antagonist; type: functional, Cardiac atrium
Cavia porcellus [4] = species: Cavia porcellus; assay: Calcium channel agonist activity as percent increase in tonic contractile response in guinea pig left atrium, Weak agonist; type: functional, Cardiac atrium; how it was run: as §1

Compound: CC1=NC(C)=C([N+](=O)[O-])C(c2ncccc2-c2ccccc2)/C1=C(/O)OCCc1ccccc1 (centres undefined)
- pIC50 (Cavia porcellus [1]): 5.47

Compound: CC1=NC(C)=C([N+](=O)[O-])C(c2cccc(C)n2)/C1=C(/O)OCCc1ccccc1 (centres undefined)
- pIC50 (Cavia porcellus [1]): 5.00

Compound: CCO/C(O)=C1/C(C)=NC(C)=C([N+](=O)[O-])C1c1cccc(C)n1 (centres undefined)
- pEC50 (Cavia porcellus [2]): 4.91
- pIC50 (Cavia porcellus [1]): 4.76

Compound: CC1=NC(C)=C([N+](=O)[O-])C(c2ncccc2Cl)/C1=C(/O)OCCc1ccccc1 (centres undefined)
- pIC50 (Cavia porcellus [1]): 5.29

Compound: CC1=NC(C)=C([N+](=O)[O-])C(c2ncccc2[N+](=O)[O-])/C1=C(/O)OCCc1ccccc1 (centres undefined)
- pIC50 (Cavia porcellus [1]): 4.11

Compound: CC1=NC(C)=C([N+](=O)[O-])C(c2cccc(C(F)(F)F)n2)/C1=C(/O)OCCc1ccccc1 (centres undefined)
- pIC50 (Cavia porcellus [1]): 5.85

Compound: COC(=O)C1=C(C)NC(C)=C(C(=O)OC)C1c1ccccc1[N+](=O)[O-] [NIFEDIPINE]
- pIC50 (Cavia porcellus [1]): 7.85

Compound: CC1=NC(C)=C([N+](=O)[O-])C(c2cccc(Cl)n2)/C1=C(/O)OCCc1ccccc1 (centres undefined)
- pIC50 (Cavia porcellus [1]): 5.82

Compound: CC1=NC(C)=C([N+](=O)[O-])C(c2ccccn2)/C1=C(/O)OCCc1ccccc1 (centres undefined)
- pIC50 (Cavia porcellus [1]): 6.19

Compound: CC1=NC(C)=C([N+](=O)[O-])C(c2ncccc2C)/C1=C(/O)OC(C)C (centres undefined)
- pEC50 (Cavia porcellus [2]): 5.00
- pIC50 (Cavia porcellus [1]): 5.55

Compound: CC1=NC(C)=C([N+](=O)[O-])C(c2ncccc2C(F)(F)F)/C1=C(/O)OCCc1ccccc1 (centres undefined)
- pIC50 (Cavia porcellus [1]): < 4.22

Compound: CC1=NC(C)=C([N+](=O)[O-])C(c2ncccc2[N+](=O)[O-])/C1=C(/O)OC(C)C (centres undefined)
- EC50 (Cavia porcellus [3]): Partial antagonist
- pIC50 (Cavia porcellus [1]): 5.42

Compound: CC1=NC(C)=C([N+](=O)[O-])C(c2cccc([N+](=O)[O-])n2)/C1=C(/O)OCCc1ccccc1 (centres undefined)
- pIC50 (Cavia porcellus [1]): 5.32

Compound: CC1=NC(C)=C([N+](=O)[O-])C(c2cccc(-c3ccccc3)n2)/C1=C(/O)OCCc1ccccc1 (centres undefined)
- pIC50 (Cavia porcellus [1]): 5.08

Compound: CC1=NC(C)=C([N+](=O)[O-])C(c2cccc(C)n2)/C1=C(/O)OC(C)C (centres undefined)
- pEC50 (Cavia porcellus [2]): 5.74
- pIC50 (Cavia porcellus [1]): 4.60

Compound: CO/C(O)=C1/C(C)=NC(C)=C([N+](=O)[O-])C1c1cccc(C)n1 (centres undefined)
- pIC50 (Cavia porcellus [1]): 5.64
- EC50 (Cavia porcellus [4]): Partial agonist

Compound: CC1=NC(C)=C([N+](=O)[O-])C(c2cccc(Cl)n2)/C1=C(/O)OC(C)C (centres undefined)
- pEC50 (Cavia porcellus [2]): 5.22
- pIC50 (Cavia porcellus [1]): 4.78

Compound: CC1=NC(C)=C([N+](=O)[O-])C(c2ncccc2C)/C1=C(/O)OCCc1ccccc1 (centres undefined)
- pIC50 (Cavia porcellus [1]): 5.27
